According to ChEMBL document CHEMBL3124940, “Design, synthesis and biological evaluation of D-ring opened galantamine analogs as multifunctional anti-Alzheimer agents” (Eur J Med Chem, 2014):

Experiments:
Acetylcholinesterase = Acetylcholinesterase (Electrophorus electricus, UniProt O42275); assay: Inhibition of electric eel AChE using acetylthiocholine iodide as substrate preincubated for 5 mins followed by substrate addition measured after 5 mins by Ellman's method
Cholinesterase = Cholinesterase (Equus caballus, UniProt P81908); assay: Inhibition of equine serum BChE using butyrylthiocholine iodide as substrate preincubated for 5 mins followed by substrate addition measured after 5 mins by Ellman's method
How it was run: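 Ellman's method with equine serum BChE and butyrylthiocholine iodide; DTNB read-out at 412 nm, 25 °C. Phosphate buffer pH 8.0. At least five concentrations (normally 10^-4 to 10^-9 M), each in triplicate, to build the inhibition curve. Data are means of at least three determinations.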

[1] = Selectivity ratio of IC50 for electric eel AChE to IC50 for equine serum BChE
How it was run: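 AChE is electric eel Type VI-S with acetylthiocholine; BChE is equine serum with butyrylthiocholine. At least five concentrations, each in triplicate. Ratio = IC50(AChE)/IC50(BChE).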

Rattus norvegicus [2] = assay: Toxicity in Wistar rat assessed as lipidperoxidation product level in kidney at 6 umol/100 g body weight, ip by fluorometric analysis relative to control; format: organism-based; conditions: in vivo
How it was run: (§1)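 Rats dosed i.p.; tissues taken after 24 h. For GSH/GSSG, tissue homogenized in 11 volumes of 0.2 M sodium phosphate (5 mM EDTA, pH 8.0) plus 4 volumes of 25% metaphosphoric acid and centrifuged 12 000 × g, 4 °C, 30 min; supernatant read photometrically (GSH) or fluorometrically (GSSG). Lipid peroxidation products measured as TBARS in 19-volume ice-cold saline homogenates, fluorometrically.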

Rattus norvegicus [3] = assay: Toxicity in Wistar rat assessed as lipidperoxidation product level in kidney at 1 umol/100 g body weight, ip by fluorometric analysis relative to control; format: organism-based; conditions: in vivo; how it was run: as §1
Rattus norvegicus [4] = assay: Toxicity in Wistar rat assessed as total glutathione level in kidney at 6 umol/100 g body weight, ip by fluorometric analysis relative to control; format: organism-based; conditions: in vivo; how it was run: as §1
Rattus norvegicus [5] = assay: Toxicity in Wistar rat assessed as total glutathione level in kidney at 1 umol/100 g body weight, ip by fluorometric analysis relative to control; format: organism-based; conditions: in vivo; how it was run: as §1
Rattus norvegicus [6] = assay: Toxicity in Wistar rat assessed as GSSG level in kidney at 6 umol/100 g body weight, ip by fluorometric analysis relative to control; format: organism-based; conditions: in vivo; how it was run: as §1
Rattus norvegicus [7] = assay: Toxicity in Wistar rat assessed as GSSG level in kidney at 1 umol/100 g body weight, ip by fluorometric analysis relative to control; format: organism-based; conditions: in vivo; how it was run: as §1
Rattus norvegicus [8] = assay: Toxicity in Wistar rat assessed as GSH level in kidney at 6 umol/100 g body weight, ip by fluorometric analysis relative to control; format: organism-based; conditions: in vivo
Rattus norvegicus [9] = assay: Toxicity in Wistar rat assessed as GSH level in kidney at 1 umol/100 g body weight, ip by fluorometric analysis relative to control; format: organism-based; conditions: in vivo
Rattus norvegicus [10] = assay: Toxicity in Wistar rat assessed as kidney weight at 6 umol/100 g body weight, ip relative to control; format: organism-based; conditions: in vivo
Rattus norvegicus [11] = assay: Toxicity in Wistar rat assessed as kidney weight at 1 umol/100 g body weight, ip relative to control; format: organism-based; conditions: in vivo
Rattus norvegicus [12] = assay: Toxicity in Wistar rat assessed as lipidperoxidation product level in brain at 6 umol/100 g body weight, ip by fluorometric analysis relative to control; format: organism-based; conditions: in vivo; how it was run: as §1
Rattus norvegicus [13] = assay: Toxicity in Wistar rat assessed as lipidperoxidation product level in brain at 1 umol/100 g body weight, ip by fluorometric analysis relative to control; format: organism-based; conditions: in vivo; how it was run: as §1
Rattus norvegicus [14] = assay: Toxicity in Wistar rat assessed as total glutathione level in brain at 6 umol/100 g body weight, ip by fluorometric analysis relative to control; format: organism-based; conditions: in vivo; how it was run: as §1
Rattus norvegicus [15] = assay: Toxicity in Wistar rat assessed as total glutathione level in brain at 1 umol/100 g body weight, ip by fluorometric analysis relative to control; format: organism-based; conditions: in vivo; how it was run: as §1
Rattus norvegicus [16] = assay: Toxicity in Wistar rat assessed as GSSG level in brain at 6 umol/100 g body weight, ip by fluorometric analysis relative to control; format: organism-based; conditions: in vivo; how it was run: as §1
Rattus norvegicus [17] = assay: Toxicity in Wistar rat assessed as GSSG level in brain at 1 umol/100 g body weight, ip by fluorometric analysis relative to control; format: organism-based; conditions: in vivo; how it was run: as §1
Rattus norvegicus [18] = assay: Toxicity in Wistar rat assessed as GSH level in brain at 6 umol/100 g body weight, ip by fluorometric analysis relative to control; format: organism-based; conditions: in vivo
Rattus norvegicus [19] = assay: Toxicity in Wistar rat assessed as GSH level in brain at 1 umol/100 g body weight, ip by fluorometric analysis relative to control; format: organism-based; conditions: in vivo
Rattus norvegicus [20] = assay: Toxicity in Wistar rat assessed as brain weight at 6 umol/100 g body weight, ip relative to control; format: organism-based; conditions: in vivo
Rattus norvegicus [21] = assay: Toxicity in Wistar rat assessed as brain weight at 1 umol/100 g body weight, ip relative to control; format: organism-based; conditions: in vivo
Rattus norvegicus [22] = assay: Toxicity in Wistar rat assessed as ethoxyresorufin-O-deethylation activity in liver measured as resorufin level at 6 umol/100 g body weight, ip by fluorometric analysis relative to control; format: organism-based; conditions: in vivo
How it was run: (§2)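 Rats dosed i.p.; after 24 h, liver homogenized 1:3 w/v in 0.1 M sodium phosphate pH 7.4 and centrifuged at 9000 × g, 4 °C, 20 min. Supernatant protein determined by the Biuret method. Ethoxyresorufin-O-deethylation measured fluorometrically as resorufin formed.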

Rattus norvegicus [23] = assay: Toxicity in Wistar rat assessed as ethoxyresorufin-O-deethylation activity in liver measured as resorufin level at 1 umol/100 g body weight, ip by fluorometric analysis relative to control; format: organism-based; conditions: in vivo; how it was run: as §2
Rattus norvegicus [24] = assay: Toxicity in Wistar rat assessed as ethoxycoumarin-O-deethylation activity in liver measured as 7-hydroxycoumarin level at 6 umol/100 g body weight, ip by fluorometric analysis relative to control; format: organism-based; conditions: in vivo
Rattus norvegicus [25] = assay: Toxicity in Wistar rat assessed as ethoxycoumarin-O-deethylation activity in liver measured as 7-hydroxycoumarin level at 1 umol/100 g body weight, ip by fluorometric analysis relative to control; format: organism-based; conditions: in vivo
Rattus norvegicus [26] = assay: Toxicity in Wistar rat assessed as ethylmorphine-N-demethylation activity in liver measured as formaldehyde level at 6 umol/100 g body weight, ip by photometric analysis relative to control; format: organism-based; conditions: in vivo
Rattus norvegicus [27] = assay: Toxicity in Wistar rat assessed as ethylmorphine-N-demethylation activity in liver measured as formaldehyde level at 1 umol/100 g body weight, ip by photometric analysis relative to control; format: organism-based; conditions: in vivo
Rattus norvegicus [28] = assay: Toxicity in Wistar rat assessed as protein content in liver at 6 umol/100 g body weight, ip by Biuret method relative to control; format: organism-based; conditions: in vivo; how it was run: as §2
Rattus norvegicus [29] = assay: Toxicity in Wistar rat assessed as protein content in liver at 1 umol/100 g body weight, ip by Biuret method relative to control; format: organism-based; conditions: in vivo; how it was run: as §2
Rattus norvegicus [30] = assay: Toxicity in Wistar rat assessed as lipidperoxidation product level in liver at 6 umol/100 g body weight, ip relative to control; format: organism-based; conditions: in vivo
Rattus norvegicus [31] = assay: Toxicity in Wistar rat assessed as lipidperoxidation product level in liver at 1 umol/100 g body weight, ip relative to control; format: organism-based; conditions: in vivo
Rattus norvegicus [32] = assay: Toxicity in Wistar rat assessed as total glutathione level in liver at 6 umol/100 g body weight, ip by fluorometric analysis relative to control; format: organism-based; conditions: in vivo
How it was run: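 Rats were dosed, killed 24 h later, and liver and other tissues were taken. Samples were homogenized in 11 vol 0.2 M sodium phosphate (5 mM EDTA, pH 8.0) plus 4 vol 25% metaphosphoric acid, then spun at 12 000 × g, 4 °C, 30 min. GSH was read photometrically and GSSG fluorometrically in the supernatant, alongside total glutathione.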

Rattus norvegicus [33] = assay: Toxicity in Wistar rat assessed as total glutathione level in liver at 1 umol/100 g body weight, ip by fluorometric analysis relative to control; format: organism-based; conditions: in vivo; how it was run: as §1
Rattus norvegicus [34] = assay: Toxicity in Wistar rat assessed as GSSG level in liver at 6 umol/100 g body weight, ip by fluorometric analysis relative to control; format: organism-based; conditions: in vivo; how it was run: as §1
Rattus norvegicus [35] = assay: Toxicity in Wistar rat assessed as GSSG level in liver at 1 umol/100 g body weight, ip by fluorometric analysis relative to control; format: organism-based; conditions: in vivo; how it was run: as §1
Rattus norvegicus [36] = assay: Toxicity in Wistar rat assessed as GSH level in liver at 6 umol/100 g body weight, ip by fluorometric analysis relative to control; format: organism-based; conditions: in vivo
Rattus norvegicus [37] = assay: Toxicity in Wistar rat assessed as GSH level in liver at 1 umol/100 g body weight, ip by fluorometric analysis relative to control; format: organism-based; conditions: in vivo
Rattus norvegicus [38] = assay: Toxicity in Wistar rat assessed as liver weight at 6 umol/100 g body weight, ip relative to control; format: organism-based; conditions: in vivo
Rattus norvegicus [39] = assay: Toxicity in Wistar rat assessed as liver weight at 1 umol/100 g body weight, ip relative to control; format: organism-based; conditions: in vivo
Rattus norvegicus [40] = assay: Toxicity in Wistar rat assessed as body weight at 6 umol/100 g body weight, ip relative to control; format: organism-based; conditions: in vivo
Rattus norvegicus [41] = assay: Toxicity in Wistar rat assessed as body weight at 1 umol/100 g body weight, ip relative to control; format: organism-based; conditions: in vivo
Rattus norvegicus [42] = assay: Toxicity in Wistar rat assessed as change in movement at 1 umol/100 g body weight, ip; format: organism-based; conditions: in vivo
Rattus norvegicus [43] = assay: Antialzheimer activity in Wistar rat scopolamine-induced cognition impairment model assessed as total exploration time at 1 umol/100 g body weight, ip treated for 5 mins prior to scopolamine-challenge by eight-arm radial maze test relative to control; format: functional
How it was run: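 Female 60-day-old Wistar rats (Han:Wist) trained in an eight-arm radial maze to error-free trials under 60 s on three consecutive days; each animal served as its own control. Test agent given i.p. in saline 5 min before scopolamine (0.05 mg/100 g b. wt., i.p. in saline). Errors plus baits not found after 10 min, and total searching time, recorded before and 20, 60, 120 min after scopolamine; n = 14, mean ± SEM.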

Rattus norvegicus [44] = assay: Toxicity in Wistar rat scopolamine-induced cognition impairment model assessed as change in movement at 1 umol/100 g body weight, ip; format: organism-based; conditions: in vivo
How it was run: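 60-day-old female Wistar rats were trained in an eight-arm radial maze to no errors in under 60 s on 3 consecutive days; each rat served as its own control. Compound in saline was given i.p., then scopolamine (0.05 mg/100 g, saline, i.p.) 5 min later. Errors plus baits not found after 10 min and total searching time were recorded before and 20, 60 and 120 min after scopolamine; n = 14, mean ± SEM.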

Chain of Cholinesterase (P81908 whole entry): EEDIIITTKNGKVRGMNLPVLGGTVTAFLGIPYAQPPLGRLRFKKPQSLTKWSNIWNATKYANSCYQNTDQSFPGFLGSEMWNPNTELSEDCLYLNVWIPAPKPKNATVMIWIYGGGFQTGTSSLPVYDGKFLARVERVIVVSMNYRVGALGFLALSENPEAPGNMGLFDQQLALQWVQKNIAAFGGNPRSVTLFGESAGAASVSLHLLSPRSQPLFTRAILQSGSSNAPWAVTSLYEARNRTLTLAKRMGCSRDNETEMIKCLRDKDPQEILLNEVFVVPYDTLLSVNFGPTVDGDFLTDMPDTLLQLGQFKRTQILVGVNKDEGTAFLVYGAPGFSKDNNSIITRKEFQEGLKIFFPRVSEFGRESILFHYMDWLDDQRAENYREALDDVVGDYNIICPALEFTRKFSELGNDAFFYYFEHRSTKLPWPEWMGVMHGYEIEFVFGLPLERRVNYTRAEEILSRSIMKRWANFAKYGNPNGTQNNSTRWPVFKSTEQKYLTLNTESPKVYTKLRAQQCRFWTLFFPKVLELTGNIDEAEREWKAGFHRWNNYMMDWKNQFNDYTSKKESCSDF
Chain of Acetylcholinesterase (O42275 whole entry): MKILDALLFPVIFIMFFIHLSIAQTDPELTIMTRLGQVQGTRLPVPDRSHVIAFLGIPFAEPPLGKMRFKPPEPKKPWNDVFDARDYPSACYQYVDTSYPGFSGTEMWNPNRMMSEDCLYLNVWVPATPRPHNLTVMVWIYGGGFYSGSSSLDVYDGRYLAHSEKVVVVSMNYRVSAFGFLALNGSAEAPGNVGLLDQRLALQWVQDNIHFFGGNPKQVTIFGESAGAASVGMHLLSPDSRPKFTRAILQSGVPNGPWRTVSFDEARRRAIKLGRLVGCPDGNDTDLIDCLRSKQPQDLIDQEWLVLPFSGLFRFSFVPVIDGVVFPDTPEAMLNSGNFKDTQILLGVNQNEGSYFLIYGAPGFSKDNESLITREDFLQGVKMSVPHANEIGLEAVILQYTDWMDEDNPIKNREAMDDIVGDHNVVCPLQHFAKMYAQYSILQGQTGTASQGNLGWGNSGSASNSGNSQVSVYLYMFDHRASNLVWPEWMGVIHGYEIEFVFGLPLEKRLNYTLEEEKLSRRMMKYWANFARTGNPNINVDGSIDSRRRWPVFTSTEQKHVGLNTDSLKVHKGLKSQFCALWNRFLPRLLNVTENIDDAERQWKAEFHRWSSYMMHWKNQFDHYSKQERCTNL

COc1ccc2c(c1)[nH]c1cccc(CNC(C)C)c12
IC50 (Acetylcholinesterase): 50.8 µM
IC50 (Cholinesterase): 10.1 µM
Ratio IC50 [1]: 5.03

Nc1c2c(nc3ccccc13)CCCC2 [TACRINE]
Activity (Rattus norvegicus [2]): 89.2 nmol/g
Activity (Rattus norvegicus [3]): 87.4 nmol/g
Activity (Rattus norvegicus [4]): 1800 µg/g
Activity (Rattus norvegicus [5]): 1821 µg/g
Activity (Rattus norvegicus [6]): 171 µg/g
Activity (Rattus norvegicus [7]): 170 µg/g
Activity (Rattus norvegicus [8]): 1457 µg/g
Activity (Rattus norvegicus [9]): 1480 µg/g
Activity (Rattus norvegicus [10]): 0.61 g
Activity (Rattus norvegicus [11]): 0.65 g
Activity (Rattus norvegicus [12]): 154 nmol/g
Activity (Rattus norvegicus [13]): 123 nmol/g
Activity (Rattus norvegicus [14]): 822 µg/g
Activity (Rattus norvegicus [15]): 824 µg/g
Activity (Rattus norvegicus [16]): 75.6 µg/g
Activity (Rattus norvegicus [17]): 79.9 µg/g
Activity (Rattus norvegicus [18]): 671 µg/g
Activity (Rattus norvegicus [19]): 665 µg/g
Activity (Rattus norvegicus [20]): 1.82 g
Activity (Rattus norvegicus [21]): 1.77 g
Activity (Rattus norvegicus [22]): 100 pmol/mg/min
Activity (Rattus norvegicus [23]): 134 pmol/mg/min
Activity (Rattus norvegicus [24]): 197 pmol/mg/min
Activity (Rattus norvegicus [25]): 207 pmol/mg/min
Activity (Rattus norvegicus [26]): 0.44 nmol/mg/min
Activity (Rattus norvegicus [27]): 0.6 nmol/mg/min
Activity (Rattus norvegicus [28]): 65.5 mg/mL
Activity (Rattus norvegicus [29]): 61.8 mg/mL
Activity (Rattus norvegicus [30]): 62 nmol/g
Activity (Rattus norvegicus [31]): 63.8 nmol/g
Activity (Rattus norvegicus [32]): 3173 µg/g
Activity (Rattus norvegicus [33]): 3378 µg/g
Activity (Rattus norvegicus [34]): 431 µg/g
Activity (Rattus norvegicus [35]): 418 µg/g
Activity (Rattus norvegicus [36]): 2310 µg/g
Activity (Rattus norvegicus [37]): 2542 µg/g
Activity (Rattus norvegicus [38]): 6.2 g
Activity (Rattus norvegicus [39]): 6.8 g
Activity (Rattus norvegicus [40]): 219 g
Activity (Rattus norvegicus [41]): 228 g
Activity (Rattus norvegicus [42]): Toxic
Time (Rattus norvegicus [43]): 237 s
Activity (Rattus norvegicus [44]): Toxic
